Columns and labels:
DNA-PK = DNA-PK (Homo sapiens, UniProt P78527); experiment: DNA-PK inhibition assay; assay type: biochemical; settings: IC50 greater than 100 μM taken as not active; data not shown
PI3K isoforms = experiment: PI3K inhibition assay; assay type: biochemical; settings: any of the PI3K isoforms; IC50 greater than 100 μM taken as not active; data not shown
HeLa cells [1] = experiment: Sulphorhodamine blue; assay type: cell-based, human; settings: 25 μM Etoposide and/or 200nM LTUSI54, 4 h, 2 days recovery; vs control
Method in brief: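 Sulphorhodamine B assay on HeLa cells seeded at 2x10^3 cells/well and left to adhere overnight. Treated 4 h with 25 μM Etoposide, 200nM test compound or both, then PBS-washed. Recovery 48 h in medium containing 200nM test compound, or DMSO only for control and Etoposide-alone wells. Absorbance read at 538 nm. Mean ± SEM of four replicates; two-tailed t-test vs control.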

HeLa cells [2] = experiment: CellTox green cytotoxicity assay; assay type: cell-based, human; settings: 24 h
γ-H2AX = experiment: Flow cytometry for γ-H2AX expression; assay type: cell-based, human; settings: for cells stained positive for γ-H2AX: 25 μM Etoposide, 200nM LTUSI54
HeLa cells [3] = experiment: Cell cycle analysis by flow cytometry; assay type: cell-based, human; settings: 4 h treatment; for cells in G2/M phase / cells in S phase: vs control
Method in brief: (§1)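 HeLa cells (DMEM, 10 % FBS) treated 4 h with 25 μM Etoposide, 200nM test compound or both, with or without 2 days recovery in medium containing test compound. Harvested, fixed in 70 % ethanol at −20 °C overnight, then stained with 25 μg/ml propidium iodide plus 100 μg/ml RNase for 30 min at 37 °C in the dark. Doublets and debris gated out. Mean ± SEM, three independent experiments.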

p38α = experiment: Human phospho-kinase array, p38α; assay type: cell-based; settings: HeLa cells, 4 h; 25 μM Etoposide, 200nM LTUSI54; vs control
Method in brief: (§2)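 HeLa cells in small flasks treated 4 h with medium, 25 μM Etoposide, 200nM test compound or combination, then lysed. Human phospho-kinase antibody membranes incubated overnight at 4 °C with lysate at 150 μg/ml protein. Detection antibody cocktail 2 h at room temperature, streptavidin-HRP 30 min, then chemiluminescence at increasing exposures. Fold change vs control; two runs with duplicate spots.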

p53 = experiment: Human phospho-kinase array, p53; assay type: cell-based; settings: HeLa cells, 4 h; 25 μM Etoposide, 200nM LTUSI54; vs control
Method in brief: as §2

HeLa cells [4] = experiment: Sub G1 analysis; assay type: cell-based, human; settings: 25 μM Etoposide and/or 200nM LTUSI54, 4 h, 2 days recovery
Method in brief: as §1

[5] = 4 h treatment followed by 2 days recovery

| Compound | inhibitory effect on DNA-PK (IC50) (DNA-PK) | inhibitory effect on PI3K isoforms (IC50) (PI3K isoforms) | change in HeLa cell number (SRB) (HeLa cells [1]) | cytotoxic effect (CellTox green) (HeLa cells [2]; 200nM) | CellTox fluorescence (HeLa cells [2]; 100 μM, control 191 RFUs, p <0.0001) [RFUs] | cells stained positive for γ-H2AX (γ-H2AX; [5]) [%] | cells stained positive for γ-H2AX (γ-H2AX; after 4 h treatment) | cells in G2/M phase (HeLa cells [3]; 2 days recovery) | cells in G2/M phase (HeLa cells [3]) | cells in S phase (HeLa cells [3]) | fold increase in activity (phosphorylation) of p38α (p38α) [fold] | fold increase in activation of p53 (p53) [fold] | apoptotic cells (sub G1 phase) (HeLa cells [4]) | fold decrease in γ-H2AX positive cells (γ-H2AX; 2 days recovery vs 4 h treatment) | cells in S phase (HeLa cells [3]; 2 days recovery) | cells in G1 phase (HeLa cells [3]; 2 days recovery, vs control and LTUSI54 alone (p < 0.0001)) |
| --- | --- | --- | --- | --- | --- | --- | --- | --- | --- | --- | --- | --- | --- | --- | --- | --- |
| 2-((3-methoxybut-3en-2-yl)amino)-8methyl-4H-benzo[1,3]oxazin-4one [LTUSI54] | no inhibitory effect | no inhibitory effect | significant reduction in cell numbers | no cytotoxic effect | 299.3 | 2.7 | 7.3% | reduction of cells in G2/M phase | significant reduction of cells in G2/M phase | significant increase in cells in S phase | 3.645 | 1.5 | – | – | – | – |
| COc1cc([C@@H]2c3cc4c(cc3[C@@H](O[C@@H]3O[C@@H]5CO[C@@H](C)O[C@H]5[C@H](O)[C@H]3O)[C@H]3COC(=O)[C@H]23)OCO4)cc(OC)c1O [Etoposide, reference compound] | – | – | significant reduction in cell number | – | – | 15 | about 80% | – | – | increase in cells in S phase | 2.64 | 3.5 | significant increase in apoptotic cells | more than 5 fold | significant increase | significant reduction in G1 cells |
